MrgX1 agonist: human MrgX1 receptor agonism, primary screen; AID 588627; B-score at 10 µM; 0.44% of 310,000 active; MrgX1-HEK293 cells, Fluo-4 calcium fluorescence, agonist mode; hits give high values; Q96LB2;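 active = calcium response B-score plate-corrected fluorescence ratio at least 3 library SD, with starting fluorescence B-score inside 5 SD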
Target sequence (Q96LB2 whole entry, looked up): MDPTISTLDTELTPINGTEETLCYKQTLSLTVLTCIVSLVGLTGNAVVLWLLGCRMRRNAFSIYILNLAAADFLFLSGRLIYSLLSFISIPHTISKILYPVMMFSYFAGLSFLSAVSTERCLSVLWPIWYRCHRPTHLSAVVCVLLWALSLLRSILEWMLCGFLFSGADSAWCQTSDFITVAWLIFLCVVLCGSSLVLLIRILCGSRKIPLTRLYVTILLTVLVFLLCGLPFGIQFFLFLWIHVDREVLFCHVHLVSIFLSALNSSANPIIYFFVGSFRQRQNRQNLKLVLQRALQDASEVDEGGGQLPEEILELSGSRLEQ
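Assay system: MrgX1-expressing HEK293 cells / Amount: fifteen thousand cells per well / Doses: test compound in the initial addition of three / Timing: cells plated overnight, dye loaded 0.5 h 37 °C, 0.5 h room temperature / Technique: kinetic calcium dye fluorescence, Fluo-4 NW / Control set: positive and negative controls per plate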
RGS4 act: RGS4 potentiation or activation; AID 463111; HEK293 M3R/inducible RGS4, carbachol calcium flux Fluo4; hits give low values; B-score at 10 µM; 0.92% of 310,000 active;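 active = B-score of the integrated calcium signal more than 4 SD below the library mean, with starting fluorescence not abnormally high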;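 also: negative B-score means reduced calcium response which marks RGS4 activation or potentiation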
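Test system: HEK293 cells with stable M3R and inducible RGS4; also added: carbachol at ECmax as muscarinic agonist stimulus; schedule: dye loading 30 min 37 °C, buffer rest 30 min RT; technique: kinetic calcium fluorescence imaging with Fluo4-AM dye, 2 µM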
MrgX1 PAM: human MrgX1 positive allosteric modulation, primary screen. Q96LB2. B-score at 10 µM. 0.63% of 310,000 active. MrgX1-HEK293, Fluo-4 calcium flux, FDSS; hits give high values. AID 588675;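 active = plate-corrected calcium response at least 3 library SD above typical, normal starting fluorescence, not activating the receptor alone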;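 also: compound read alongside a low EC10 to EC30 dose of BAM8-22 agonist; peak minus trough fluorescence over baseline measured at the second addition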
MrgX1 antagonist: human MrgX1 receptor antagonism, primary screen; Q96LB2; 1.3% of 310,000 active; AID 588676; MRGX1-HEK293 calcium flux, Fluo-4, BAM8-22 antagonism; hits give low values; B-score at 10 µM;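 active = calcium-response B-score plate-corrected more than 3 library SD below zero, starting fluorescence within 5 deviations, no agonist response on first addition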;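 also: peak minus trough fluorescence over baseline after final BAM8-22 challenge near maximal dose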
RGS4 block: human RGS4 inhibition; P49798; HEK293 M3R/RGS4 inducible, Fluo-4 calcium flux; hits give high values; triggered by carbachol at its EC20; B-score at 10 µM; 0.45% of 310,000 active;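 active = B-score, a plate-corrected calcium signal, over three deviations above library mean, with baseline fluorescence within five deviations of library mean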;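 also: RGS4 expression induced by doxycycline in cells with stable M3 receptor; B-score is computed from the integrated fluorescence ratio over baseline after carbachol; higher B-score means a larger calcium signal and so more RGS4 inhibition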
Target sequence (P49798 whole entry, looked up): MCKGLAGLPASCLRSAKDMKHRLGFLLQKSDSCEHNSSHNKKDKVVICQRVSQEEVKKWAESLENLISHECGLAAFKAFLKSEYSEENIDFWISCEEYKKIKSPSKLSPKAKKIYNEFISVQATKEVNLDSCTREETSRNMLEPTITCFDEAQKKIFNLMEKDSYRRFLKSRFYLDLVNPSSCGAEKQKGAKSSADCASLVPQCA
RGS4 inh valid: validation of RGS4 inhibitors. HEK293 M3R/RGS4, carbachol calcium Fluo-4 fluorescence; carbachol added at its EC20; 0 = buffer wells, 100 = carbachol control. shares compounds with RGS4 block. calcium response, % at 10 µM. 65% of 1,700 active;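 active = duplicate-averaged calcium response above the buffer-only control mean plus 5 SD of those controls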;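 also: integrated fluorescence ratio F max minus min over baseline F0; higher response in RGS4-induced cells means RGS4 inhibition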
M3R Ca ctr: counter-screen for RGS4 inhibitors: effect in non-induced cells | activity (percent), % at 10 µM | HEK293 M3R non-induced, carbachol calcium Fluo-4; submaximal (EC20) carbachol stimulus; buffer wells 0%, carbachol control wells 100% | 20% of 1,900 active | shares compounds with RGS4 block; call rule not given here;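 also: RGS4 induction absent so cells express M3R without RGS4; higher means more calcium signal and flags a non-specific hit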
M3R basal Ca ctr: second counter-screen for RGS4 inhibitors: non-induced cells without carbachol; shares compounds with RGS4 block; HEK293 M3R/RGS4 non-induced, Fluo-4 calcium, no carbachol; normalised: buffer wells 0%, carbachol wells 100%; calcium response (agonist-mode artifact), % at 10 µM; 22% of 1,900 active; AID 493001;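 active = duplicate-averaged calcium rise in uninduced cells above buffer wells' mean plus 5 SD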
Each line names hits and unclear results; the compound was inactive in the other large screens (follow-up assays come after a bar, where shown). Rows were chosen to be rich in hits. Some 3.5% of all compounds tested hit in one or more screens of this group.

Oc1ccc(-c2n[nH]c(C(F)(F)F)c2-c2ccccc2)c(O)c1	RGS4 block 25.1 | RGS4 inh valid 48.5% | M3R Ca ctr 46.5% | M3R basal Ca ctr inactive
COC(=O)[C@H](Cc1ccccc1)NC(=O)O[C@H]1C(=O)c2ccc(OC)cc2O[C@@H]1c1ccc2c(c1)OCO2	none
Cc1ccc(S(=O)(=O)/N=c2\sccn2C)cc1	none
CN(C)NC(=S)NC1CCS(=O)(=O)C1 (stereo not given)	none
O=C(CC1C(=O)NCCN1C(=O)Nc1ccccc1)Nc1cc(Cl)cc(Cl)c1 (stereo not given)	RGS4 block 6.06 | RGS4 inh valid 23.0% | M3R Ca ctr inactive | M3R basal Ca ctr inactive
O=C(CCSc1ccccn1)c1ccccc1	RGS4 block 5.73 | RGS4 inh valid 5.0% | M3R Ca ctr 35.5% | M3R basal Ca ctr 18.5%
O=C(Nc1cccc(N2C(=O)C=CC2=O)c1)c1cccs1	MrgX1 agonist 35, RGS4 block 21 | RGS4 inh valid 33% | M3R Ca ctr inactive | M3R basal Ca ctr 48%
CCOC(=O)C1=NN(C(=O)c2ccco2)C2(CC2)C1	none
C=C1C(=O)O[C@@H]2[C@H]1[C@@H](OC(=O)/C(C)=C/C)C/C(C)=C\C(=O)/C=C(\C)[C@@H]2O	none | M3R Ca ctr inactive | M3R basal Ca ctr inactive
COc1ccc(-c2csc(Nc3ccc(S(=O)(=O)Nc4cc(C)on4)cc3)n2)cc1C	RGS4 block 13.3 | RGS4 inh valid inactive | M3R Ca ctr 46.5% | M3R basal Ca ctr inactive
CCc1nonc1NC(=O)COc1cc(C)c(Cl)c(C)c1	none
CCCCC1=CC2=C(c3ccco3)C(=O)C(C)(OC(=O)c3ccc(OC)cc3)C(=O)C2=CN1Cc1ccco1 (stereo not given)	MrgX1 antagonist -4.6 | RGS4 inh valid inactive | M3R Ca ctr inactive | M3R basal Ca ctr inactive
COc1cc(C2NC(C(=O)O)Cc3c2[nH]c2ccccc32)cc(OC)c1OC (stereo not given)	none
O=C(NC(Cc1ccccc1)C(=O)O)/C(=C/c1ccco1)NC(=O)c1cccc(Br)c1 (stereo not given)	none
CCOC(=O)Nc1ccc2c(CN3CCN(S(=O)(=O)c4ccccc4)CC3)cc(=O)oc2c1	none
NNC(=O)C(=O)NCCCN1CCOCC1	none
O=[N+]([O-])c1cc(Cl)c(O)c2ncccc12	RGS4 block 6.7 (no result: MrgX1 agonist, MrgX1 PAM, MrgX1 antagonist) | RGS4 inh valid 12% | M3R Ca ctr inactive | M3R basal Ca ctr inactive
COc1ccc(C(O)(C2CCCCC2)C(CN2CCOCC2)c2ccccc2)cc1 (stereo not given)	none
CC(=O)C1=NOC(CNc2ncc(C(F)(F)F)cc2Cl)C1 (stereo not given)	none | M3R Ca ctr inactive | M3R basal Ca ctr inactive
COC(=O)c1cc(-c2ccc(OC)c(OC)c2)c2c(=O)[nH]c(=O)n(C)c2n1	none
COc1ccc(S(=O)(=O)/N=C2/NC(=O)/C(=C\c3cc(OC)c(OC)cc3[N+](=O)[O-])S2)cc1	none | RGS4 inh valid inactive | M3R Ca ctr inactive | M3R basal Ca ctr inactive
Cc1c(C(=O)Nc2ccc(C(F)(F)F)cc2)sc2ncn(CC(=O)N3CCN(c4ccccn4)CC3)c(=O)c12	none
COc1ccc(CN2C(=O)/C(=C/c3ccncc3)SC2=S)cc1	RGS4 block 11 | RGS4 inh valid 25% | M3R Ca ctr inactive | M3R basal Ca ctr 22%
O=C(/C=C/c1ccccc1Cl)c1ccccc(=O)c1O	MrgX1 PAM 8.08, RGS4 block 18 | RGS4 inh valid 44.5% | M3R Ca ctr inactive | M3R basal Ca ctr 10.5%
Cc1ccc(S(C)(=O)=N/C=C2\C(=O)c3sccc3N(C)S2(=O)=O)cc1 (stereo not given)	RGS4 block 6.42 | RGS4 inh valid 7.5% | M3R Ca ctr inactive | M3R basal Ca ctr inactive
CCSc1nnc2c(n1)[nH]c1c(C)cccc12	none
COc1cccc(OCCOc2ccccc2[N+](=O)[O-])c1	none
COc1cc(/C=C/c2[nH]c(=O)[nH]c(=O)c2[N+](=O)[O-])cc(OC)c1O	none
CN(C)/N=C/C=C1\CC/C(=C\c2ccc(F)c(F)c2)C1=O	none | M3R Ca ctr inactive | M3R basal Ca ctr 16.0%
Cc1ccc(S(=O)(=O)N(C)C)cc1NC(=O)C(C)Sc1ccccc1 (stereo not given)	none
CCN1CCN(C(=O)C2COc3ccccc3O2)CC1 (stereo not given)	none
O=C1/C(=C\c2cccc(O)c2O)SC(=S)N1Cc1ccccc1	RGS4 block 8.44 | RGS4 inh valid 18.5% | M3R Ca ctr inactive | M3R basal Ca ctr inactive
CC(=O)N1CC(=O)N=C1SCC(=O)Nc1nc(-c2ccccc2)c(-c2ccccc2)s1	RGS4 block 8.68 | RGS4 inh valid 29.0% | M3R Ca ctr inactive | M3R basal Ca ctr inactive
O=Cc1c(NC2CCCCC2)c2ccccc2[nH]c1=O	none
O=C(CN(C(=O)CNS(=O)(=O)c1ccc(F)cc1)c1ccccc1)NCc1ccco1	none | RGS4 inh valid inactive | M3R Ca ctr inactive | M3R basal Ca ctr inactive
Cc1cc(C)nc(S/C=C/C(=O)c2ccccc2F)n1	RGS4 block 5.8 | RGS4 inh valid 5.0% | M3R Ca ctr inactive | M3R basal Ca ctr inactive
N#C/C(=C(/O)C(Cl)c1ccccc1)c1nc2ccccc2s1 (stereo not given)	RGS4 block 5.1 | RGS4 inh valid 6.5% | M3R Ca ctr inactive | M3R basal Ca ctr inactive
Cc1ccc(C(=O)NC(C#N)=C(Cl)Cl)cc1	RGS4 block 9.82 (no result: MrgX1 agonist, MrgX1 PAM, MrgX1 antagonist) | RGS4 inh valid 21.0% | M3R Ca ctr inactive | M3R basal Ca ctr inactive
CC1CCN(CCCCOc2ccccc2Br)CC1	none
CCN(c1ccc(OCC(=O)OCC(=O)Nc2ccc(F)c(F)c2F)cc1)S(=O)(=O)c1ccccc1	none (no result: RGS4 act, RGS4 block)
COCCCNC(=S)N(CCCO)Cc1cc2cc3c(cc2[nH]c1=O)OCCO3	none | M3R Ca ctr inactive | M3R basal Ca ctr inactive
CCOC(=O)c1sc(=S)n(-c2ccccc2)c1N(C(C)=O)C(C)=O	RGS4 block 4.87 | RGS4 inh valid inactive | M3R Ca ctr inactive | M3R basal Ca ctr inactive
Cc1c(CC(=O)N[C@H](C(=O)O)C(C)C)c(=O)oc2cc3c(cc12)CCC(C)(C)O3	none
COc1ccc(C(C[N+](=O)[O-])c2c(C)[nH]n(-c3ccccc3)c2=O)cc1 (stereo not given)	MrgX1 agonist 40, RGS4 block 28 | RGS4 inh valid 54% | M3R Ca ctr 84% | M3R basal Ca ctr 21%
O=C(CSc1nc2ccccc2o1)N1CCCC1	none
CCOC(=O)/C(C#N)=C/c1cn(CCC(=O)O)nc1-c1ccccc1	none | RGS4 inh valid inactive | M3R Ca ctr inactive | M3R basal Ca ctr inactive
O=C(CC1C(=O)NCCN1C(=O)c1ccc(Cl)cc1)Nc1ccc(F)cc1 (stereo not given)	none | RGS4 inh valid inactive | M3R Ca ctr inactive | M3R basal Ca ctr inactive
CCC(C(=O)N1CCOCC1)n1nc(C)c2c(C)n(-c3ccccc3)nc2c1=O (stereo not given)	RGS4 block 8.97 | RGS4 inh valid 5.0% | M3R Ca ctr inactive | M3R basal Ca ctr inactive

Bioassay records as filed in PubChem BioAssay.
